By Ki is commonly meant the dissociation constant of the complex between target and ligand, obtained from inhibition or displacement. Read a low Ki as a stronger hold on the target. One may read the EC50 as the concentration giving half of the maximal effect. In general, ED50 refers to the dose at which the effect has come halfway, by size or by number of responders. In general, IC50 refers to the concentration at which inhibition is half-maximal.

The text below walks through data of ChEMBL document CHEMBL2177058 (J Med Chem, 2012).

For experiment [1], the target named is T1, Kappa-type opioid receptor (Homo sapiens, UniProt P41145). The experiment in a line: Displacement of [3H]U69,593 from human kappa opioid receptor expressed in CHO cell membranes incubated for 60 mins by liquid scintillation counting.
The target in experiment [2] is Delta-type opioid receptor (Homo sapiens, UniProt P41143). The experiment in a line: Displacement of [3H]pCl-DPDPE from human delta opioid receptor expressed in CHO cell membranes incubated for 60 mins by liquid scintillation counting. (In a radioligand displacement assay an active substance lowers the binding of a labelled ligand.)
The target of experiment [3] is T1, Kappa-type opioid receptor. The experiment in a line: Agonist activity at human kappa opioid receptor expressed in CHO cell membranes incubated for 60 mins by [35S]GTPgammaS binding assay. The format is functional. Background: GTPγS is a poorly hydrolysed GTP analogue; its binding reports G protein activation.
Another experiment concerns the target D(1A) dopamine receptor (Homo sapiens, UniProt P21728). The experiment in a line: Displacement of [3H]SCH-23390 from human dopamine D1 receptor expressed in LHD1 cells. It is filed as cell-based.
The target of another experiment is D(3) dopamine receptor (Homo sapiens, UniProt P35462). Kind of experiment: Displacement of [3H]YM-09151-2 from human dopamine D3 receptor expressed in CHOp cells. The format is cell-based.
The target of a further experiment is Mu-type opioid receptor (Homo sapiens, UniProt P35372). The experiment in a line: Displacement of [3H]DAMGO from human mu opioid receptor expressed in CHO cell membranes incubated for 60 mins by liquid scintillation counting.
Another experiment deals with D(2) dopamine receptor (Homo sapiens, UniProt P14416). Kind of experiment: biochemical. The format is cell-based, CHOp.
For experiment [4], the system named is Mus musculus. The experiment in a line: Analgesic activity in CD1 mouse assessed as inhibition of acetic acid induced writhing at 2.5 mg/kg, sc dosed 30 mins before acetic acid challenge in presence of 20 mg/kg, sc KOP receptor antagonist nor-BNI. It is filed as functional, organism-based. In general terms: In writhing tests, fewer writhes than in controls are read as antinociception.

For experiment [5], the system named is Mus musculus. The experiment in a line: Analgesic activity in CD1 mouse assessed as inhibition of acetic acid induced writhing dosed subcutaneously 30 mins before acetic acid challenge. The format is functional. The method in brief:
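Mice received the drug subcutaneously across a range of doses, then underwent the acetic acid induced writhing test. Inhibition of writhing was scored against a control group. Data are mean SEM, n = 5−6 mice per group. ED₅₀ was taken from the dose–response curve.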

The target in experiment [6] is Kappa-type opioid receptor (Cavia porcellus, UniProt P41144). The experiment in a line: Displacement of [3H]ethylketocyclazocine from kappa opioid receptor in guinea pig brain.

The source made the active and inactive calls. No cut-off for these calls is given here. Where only a bound is given, the exact number is not on record here.

Mu-type opioid receptor, sequence (P35372 whole entry): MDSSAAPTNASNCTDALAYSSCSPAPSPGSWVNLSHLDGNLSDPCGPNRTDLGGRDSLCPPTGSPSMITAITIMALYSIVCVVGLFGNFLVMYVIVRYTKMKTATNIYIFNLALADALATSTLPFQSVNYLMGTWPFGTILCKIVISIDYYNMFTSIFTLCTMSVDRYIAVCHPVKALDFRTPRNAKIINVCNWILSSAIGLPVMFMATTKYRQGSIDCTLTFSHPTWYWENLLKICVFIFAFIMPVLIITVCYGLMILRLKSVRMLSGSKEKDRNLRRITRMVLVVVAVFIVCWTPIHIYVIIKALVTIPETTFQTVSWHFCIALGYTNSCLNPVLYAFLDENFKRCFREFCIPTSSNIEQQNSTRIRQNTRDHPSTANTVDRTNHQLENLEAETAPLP
D(3) dopamine receptor, sequence (P35462 whole entry): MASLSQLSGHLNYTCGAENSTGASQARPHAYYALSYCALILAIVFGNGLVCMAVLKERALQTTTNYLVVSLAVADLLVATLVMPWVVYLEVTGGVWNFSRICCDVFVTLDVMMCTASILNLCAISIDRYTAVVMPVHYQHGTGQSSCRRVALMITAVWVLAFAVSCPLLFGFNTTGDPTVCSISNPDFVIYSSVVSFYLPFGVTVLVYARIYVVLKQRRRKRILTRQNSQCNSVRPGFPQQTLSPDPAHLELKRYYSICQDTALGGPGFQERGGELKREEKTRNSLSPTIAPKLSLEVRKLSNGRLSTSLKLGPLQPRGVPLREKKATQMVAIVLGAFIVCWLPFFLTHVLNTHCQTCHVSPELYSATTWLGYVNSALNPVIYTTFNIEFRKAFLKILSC
Delta-type opioid receptor, sequence (P41143 whole entry): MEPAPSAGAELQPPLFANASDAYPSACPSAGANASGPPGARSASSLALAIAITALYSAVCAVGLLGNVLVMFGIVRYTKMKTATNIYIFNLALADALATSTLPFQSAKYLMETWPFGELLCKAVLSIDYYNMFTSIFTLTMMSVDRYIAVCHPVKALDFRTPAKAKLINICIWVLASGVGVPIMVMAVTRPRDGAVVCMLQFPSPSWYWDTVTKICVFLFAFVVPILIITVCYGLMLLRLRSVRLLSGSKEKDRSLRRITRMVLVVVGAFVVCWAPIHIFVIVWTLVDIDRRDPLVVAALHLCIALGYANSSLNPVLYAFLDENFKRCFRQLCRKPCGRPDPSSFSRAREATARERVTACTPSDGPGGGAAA
D(1A) dopamine receptor, sequence (P21728 whole entry): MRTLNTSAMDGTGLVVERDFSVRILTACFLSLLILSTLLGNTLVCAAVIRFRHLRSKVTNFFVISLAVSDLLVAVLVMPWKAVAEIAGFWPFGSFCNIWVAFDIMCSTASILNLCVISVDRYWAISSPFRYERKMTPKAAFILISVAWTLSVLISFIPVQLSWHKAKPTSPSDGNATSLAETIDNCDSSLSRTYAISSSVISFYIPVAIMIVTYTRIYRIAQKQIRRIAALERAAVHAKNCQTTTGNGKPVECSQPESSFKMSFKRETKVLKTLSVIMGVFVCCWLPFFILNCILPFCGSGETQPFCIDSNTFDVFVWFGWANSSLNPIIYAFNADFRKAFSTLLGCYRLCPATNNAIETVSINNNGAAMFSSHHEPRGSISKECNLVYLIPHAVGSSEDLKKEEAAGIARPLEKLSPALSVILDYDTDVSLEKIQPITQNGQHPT
D(2) dopamine receptor, sequence (P14416 whole entry): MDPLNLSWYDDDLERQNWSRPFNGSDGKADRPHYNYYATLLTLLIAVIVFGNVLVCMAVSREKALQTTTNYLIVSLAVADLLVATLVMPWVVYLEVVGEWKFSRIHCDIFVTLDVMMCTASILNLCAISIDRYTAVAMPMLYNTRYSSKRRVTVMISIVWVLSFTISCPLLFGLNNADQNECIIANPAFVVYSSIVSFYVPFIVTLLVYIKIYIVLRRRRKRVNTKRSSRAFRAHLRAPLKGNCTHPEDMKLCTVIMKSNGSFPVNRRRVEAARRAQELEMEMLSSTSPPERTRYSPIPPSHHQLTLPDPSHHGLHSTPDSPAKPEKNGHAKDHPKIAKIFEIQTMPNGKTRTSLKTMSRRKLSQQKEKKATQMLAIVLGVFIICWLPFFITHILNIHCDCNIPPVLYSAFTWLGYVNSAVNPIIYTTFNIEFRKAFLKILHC
T1 sequence (P41145 whole entry): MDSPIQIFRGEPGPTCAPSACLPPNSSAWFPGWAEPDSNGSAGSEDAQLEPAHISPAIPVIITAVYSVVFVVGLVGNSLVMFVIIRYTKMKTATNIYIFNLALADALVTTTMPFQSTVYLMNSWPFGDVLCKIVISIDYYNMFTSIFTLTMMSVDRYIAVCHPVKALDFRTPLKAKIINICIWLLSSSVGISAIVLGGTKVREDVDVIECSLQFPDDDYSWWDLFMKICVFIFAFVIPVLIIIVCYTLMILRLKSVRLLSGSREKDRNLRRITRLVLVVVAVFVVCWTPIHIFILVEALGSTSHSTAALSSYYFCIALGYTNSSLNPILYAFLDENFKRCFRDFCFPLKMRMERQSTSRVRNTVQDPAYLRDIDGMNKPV
Kappa-type opioid receptor (Cavia porcellus, UniProt P41144), sequence (P41144 whole entry): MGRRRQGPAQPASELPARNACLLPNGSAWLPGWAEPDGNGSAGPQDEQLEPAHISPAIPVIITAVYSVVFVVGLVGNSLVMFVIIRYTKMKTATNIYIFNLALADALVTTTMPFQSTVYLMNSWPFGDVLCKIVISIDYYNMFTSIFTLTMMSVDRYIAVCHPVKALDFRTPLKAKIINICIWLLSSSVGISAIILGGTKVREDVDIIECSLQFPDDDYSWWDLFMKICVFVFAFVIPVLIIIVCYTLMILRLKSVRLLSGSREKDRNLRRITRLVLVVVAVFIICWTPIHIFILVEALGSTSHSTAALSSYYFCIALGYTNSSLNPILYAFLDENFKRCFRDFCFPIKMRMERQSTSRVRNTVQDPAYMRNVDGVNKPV

In the case of `CCCCN(CCc1ccccc1)CCc1cccc(O)c1`, the inhibition constant (Ki) was 0.0109 µM in experiment [1]; 2.43 µM in [2]; above 10 µM on D(1A) dopamine receptor; 1.15 µM on D(3) dopamine receptor; 0.412 µM on Mu-type opioid receptor; 1.23 µM on D(2) dopamine receptor. Further, a half-maximal response in experiment [3] (EC50) required 0.0462 µM.
Take `Oc1cccc(CCN(CCc2ccccc2)CC2CCC2)c1`: the result with Mus musculus [4] was inactive. The Ki in experiment [2] is above 10 µM; at D(1A) dopamine receptor, above 10 µM; at D(3) dopamine receptor it was 0.282 µM; at D(2) dopamine receptor, 0.45 µM. Further, the Activity entry in the experiment with Mus musculus [5] was “Dose-dependent effect”. Also, the ED50 in the experiment with Mus musculus [5] (CD1, sc) worked out at 1.91 mg/kg.
In the case of `CCCCCCN(CCc1ccccc1)CCc1cccc(O)c1`, the Ki in [1] was 0.141 µM; in [2], 3.57 µM; at D(1A) dopamine receptor, above 10 µM; on D(3) dopamine receptor it was 1.15 µM; at Mu-type opioid receptor, 0.788 µM; at D(2) dopamine receptor it was 0.831 µM. The compound also gave an EC50 in experiment [3] of 0.647 µM.
For the compound `CCCN(CCc1ccccc1)CCc1cccc(O)c1`, the Ki in experiment [1] was 0.00813 µM; in experiment [2], 3.71 µM; at D(1A) dopamine receptor it was above 10 µM; at D(3) dopamine receptor, 0.0218 µM; at Mu-type opioid receptor, 0.594 µM; on D(2) dopamine receptor it was 0.0644 µM. This compound registered an EC50 in [3] of 0.0491 µM. Further, the IC50 in experiment [6] was determined as 0.057 µM.
Turning to `Oc1cccc(CCN(CCc2ccccc2)CC2CC2)c1`, the Ki was above 10 µM in experiment [2], above 10 µM at D(1A) dopamine receptor, 0.168 µM on D(3) dopamine receptor and 0.118 µM at D(2) dopamine receptor.
For `CCCCCN(CCc1ccccc1)CCc1cccc(O)c1`, the inhibition constant (Ki) in [1] was 0.0126 µM; in [2] it was 1.32 µM; on D(1A) dopamine receptor, above 10 µM; on D(3) dopamine receptor, 1.1 µM; on Mu-type opioid receptor it was 0.325 µM; at D(2) dopamine receptor, 1.42 µM. In addition, the midpoint of the response in experiment [3], the EC50, lay at 0.0864 µM.
